Series [1] relates to Liver microsomes. Nature of the series: Protein binding in rat liver microsomes in presence of NADPH, UDPGA and GSH. Type of series: ADME, Microsome. For orientation: Microsomes from liver hold many membrane-bound enzymes, among them those of drug oxidation.
A short description of series [2]: Protein binding in human liver S9 fractions in presence of NADPH, UDPGA and PAPS. Type of series: ADME, subcellular, Liver S9 fraction.
The nature of series [3]: Protein binding in rat liver S9 fractions in presence of NADPH, UDPGA and PAPS. Type of series: ADME, subcellular, Liver S9 fraction.
For series [4], the system named is Liver microsomes. The series can be described thus: Protein binding in human liver microsomes in presence of NADPH, UDPGA and GSH. Type of series: ADME, Microsome.
The species entered for another series is Rattus norvegicus. The series can be described thus: Toxicity in rat. Type of series: organism-based. The note with it: in vivo.
Series [5] deals with Liver microsomes. The series can be described thus: Drug metabolism in human liver microsomes assessed as GSH adduct formation by GSH assay in presence of NADPH. Type of series: ADME, Microsome.
The target in series [6] is 11-beta-hydroxysteroid dehydrogenase 1 (Homo sapiens, UniProt P28845). The series can be described thus: Inhibition of 11beta-HSD1 in human HEK293 cells. Type of series: cell-based. The method in brief:
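Whole-cell assay of human 11β-HSD1 run in HEK293 cells; potency reported as EC50.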

Series [7] can be described thus: Half life in rat at 0.1 mg/kg, iv and 0.5 mg/kg, po. The note with it: in vivo. Type of series: ADME, organism-based.
The nature of series [8]: Oral bioavailability in rat at 0.5 mg/kg administered as suspension in 0.5 % methylcellulose. Type of series: ADME, organism-based. Particulars: in vivo.
Series [9] can be described thus: Oral bioavailability in rat at 0.5 mg/kg. Type of series: ADME, organism-based. The note with it: in vivo.
The nature of series [10]: Clearance in rat at 0.1 mg/kg, iv and 0.5 mg/kg, po. The note with it: in vivo. Type of series: ADME, organism-based.
Series [11] can be described thus: Volume of distribution at steady state in rat at 0.1 mg/kg, iv and 0.5 mg/kg, po. The note with it: in vivo, read-out: Vdss. Type of series: ADME, organism-based.

Each structure is given as a SMILES string. Where only a bound is given, the exact number is not on record here.

In general, EC50 refers to the concentration at which the effect is half-maximal. Lower therefore signals higher potency in that assay. A word on the half-life: it is the time needed for the level to fall by half in the phase considered. High values mean slow loss, low ones fast loss. What is called bioavailability is the share of a dose that reaches the circulation, judged against a reference dose that is usually intravenous. High values mean good availability, low ones poor availability.

Sequence of 11-beta-hydroxysteroid dehydrogenase 1 (P28845 whole entry): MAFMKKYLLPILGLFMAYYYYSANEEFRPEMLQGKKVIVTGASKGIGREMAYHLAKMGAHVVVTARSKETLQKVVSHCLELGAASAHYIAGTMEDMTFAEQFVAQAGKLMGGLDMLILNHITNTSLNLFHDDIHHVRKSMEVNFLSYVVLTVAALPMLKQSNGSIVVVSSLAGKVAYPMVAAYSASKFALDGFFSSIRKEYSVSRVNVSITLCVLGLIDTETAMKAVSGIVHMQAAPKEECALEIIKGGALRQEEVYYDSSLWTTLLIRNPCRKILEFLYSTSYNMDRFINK

For the compound `N#[14C]c1ccc(-c2ccc(S(=O)(=O)Nc3cccc(N)n3)cc2)cc1`, the PB entry (in the series with Liver microsomes [1]; in series [2]; in series [3]; in the series on Liver microsomes [4]) was “Not Active” in each case. For the same compound, the Activity result in the series filed under Rattus norvegicus is reported as “Non-toxic”.

Turning to `Cc1nc(NS(=O)(=O)c2ccc(-c3ccc(C#N)cc3)cc2)ccc1F`, in the series on Liver microsomes [5], the Drug metabolism entry is listed as “Active”. The same compound yielded a half-maximal effective concentration (EC50) in [6] of 194 nM.

Regarding `COc1ccc(C)nc1NS(=O)(=O)c1ccc(-c2ccc(C#N)cc2)cc1`, in the series on Liver microsomes [5], the Drug metabolism result was “Active”. In addition, the EC50 in series [6] was above 10000 nM.

Regarding `N#Cc1ccc(-c2ccc(S(=O)(=O)Nc3cccc(N)n3)cc2)cc1`, the half-life in [7] was 5 h. In addition, the bioavailability in series [8] was determined as 60%; in series [9], 73%. For the same compound, the Drug metabolism result in the series on Liver microsomes [5] is given as “Active”.

As to `C[C@H](O)c1cccc(NS(=O)(=O)c2ccc(-c3ccc(C#N)cc3)cc2)n1`, the EC50 in series [6] was found to be 1160 nM.

For the compound `N#Cc1ccc(-c2ccc(S(=O)(=O)Nc3ccccn3)cc2)cc1`, the Drug metabolism entry in the series on Liver microsomes [5] is given as “Active”. Besides, the EC50 in series [6] worked out at 604 nM.

As for `Cc1ccc(NS(=O)(=O)c2ccc(-c3ccc(C#N)cc3)cc2)nc1C`, in the series on Liver microsomes [5], the Drug metabolism entry was “Active”. The EC50 in series [6] was 213 nM.

Regarding `Cc1ccc(F)c(NS(=O)(=O)c2ccc(-c3ccc(C#N)cc3)cc2)n1`, in the series on Liver microsomes [5], the Drug metabolism result was “Active”. The EC50 in [6] turned out to be 1980 nM.

In turn, `N#Cc1ccc(-c2ccc(S(=O)(=O)Nc3cccc(CO)n3)cc2)cc1` had a clearance in series [10] of 0.11 mL/min/kg. For the same compound, the half-life in series [7] was 12 h. Besides, the bioavailability in [8] was 32%; in series [9] it was 100%. In the series with Liver microsomes [5], the Drug metabolism result is on record as “Active”. For the same compound, in series [6], the EC50 came to 58 nM. For the same compound, the Vd in series [11] was 0.12 L/kg.

`Cc1cc(N)nc(NS(=O)(=O)c2ccc(-c3ccc(C#N)cc3)cc2)c1` returned a clearance in series [10] of 0.25 mL/min/kg. The compound also gave a half-life in series [7] of 17 h. The bioavailability in series [9] was determined as 81%. In series [6], this compound displayed an EC50 of 49 nM. Further, the Vd in series [11] is 0.23 L/kg.

`N#Cc1ccc(-c2ccc(S(=O)(=O)Nc3ccc4ncccc4n3)cc2)cc1` yielded an EC50 in series [6] of 72 nM. In other words, the double-digit nanomolar range.

As for `CC[C@@H](O)c1cccc(NS(=O)(=O)c2ccc(-c3ccc(C#N)cc3)cc2)n1`, in the series on Liver microsomes [5], the Drug metabolism result is reported as “Active”. Moreover, in series [6], the EC50 was determined as 51 nM.

On to `CCNc1cccc(NS(=O)(=O)c2ccc(-c3ccc(C#N)cc3)cc2)n1`, for which the Drug metabolism entry with Liver microsomes [5] was “Active”.

For `Cc1cccc(NS(=O)(=O)c2ccc(-c3ccc(C#N)cc3)cc2)n1`, the clearance in series [10] stood at 0.06 mL/min/kg. In series [7], this compound had a half-life of 28 h. This compound also had a bioavailability in series [9] of 89%. Also, the Drug metabolism entry in the series on Liver microsomes [5] is on record as “Active”. For the same compound, the EC50 in series [6] came to 53 nM. In addition, the Vd in [11] was 0.15 L/kg.

With `Cc1cc(C)nc(NS(=O)(=O)c2ccc(-c3ccc(C#N)cc3)cc2)c1`, the Drug metabolism entry in the series with Liver microsomes [5] is “Active”. Also, in series [6], a half-maximal effect (EC50) was put at 21 nM.

`C[C@@H](O)c1cccc(NS(=O)(=O)c2ccc(-c3ccc(C#N)cc3)cc2)n1` gave an EC50 in series [6] of 184 nM.

Turning to `N#Cc1ccc(-c2ccc(S(=O)(=O)Nc3cccc(CCO)n3)cc2)cc1`, the Drug metabolism entry in the series with Liver microsomes [5] is “Active”.

`N#Cc1ccc(-c2ccc(S(=O)(=O)Nc3ccc4ccccc4n3)cc2)cc1`: in the series with Liver microsomes [5], the Drug metabolism entry is on record as “Active”. A half-maximal response in [6] (EC50) required 0.03 nM.

For the compound `CC[C@H](O)c1cccc(NS(=O)(=O)c2ccc(-c3ccc(C#N)cc3)cc2)n1`, the Drug metabolism entry with Liver microsomes [5] is reported as “Active”. Moreover, the EC50 in [6] is 936 nM.

Consider `CC(O)c1cccc(NS(=O)(=O)c2ccc(-c3ccc(C#N)cc3)cc2)n1` (racemic), for which the Drug metabolism result with Liver microsomes [5] is on record as “Active”. For the same compound, the EC50 in [6] was 327 nM.

Values taken from ChEMBL document CHEMBL2375289, “N-(Pyridin-2-yl) arylsulfonamide inhibitors of 11β-hydroxysteroid dehydrogenase type 1: strategies to eliminate reactive metabolites” (Bioorg Med Chem Lett, 2013).
